This note sets out measurements from ChEMBL document CHEMBL3286203, “Reactive oxygen species (ROS) inducible DNA cross-linking agents and their effect on cancer cells and normal lymphocytes” (J Med Chem, 2014).

As usually defined, the GI50 is the concentration that inhibits growth by half. The term pIC50 denotes the IC50 on a negative log10 scale, so that one unit is a factor of ten. As a reminder, the logP is the decadic logarithm of the partition coefficient of the neutral form, usually between octanol and water. A higher logP goes with higher lipophilicity.

SMILES strings stand for the structures. pIC50: −log10 of the molar value. Active and inactive are the calls of the source. No cut-off for these calls is given here.

Data set [1] can be described thus: Induction of apoptosis in human CLL cells at 10 uM after 24 hrs by Annexin/propidium iodide staining-based assay (reference value: 95%). It counts as functional.
Data set [2] can be described thus: Induction of apoptosis in human CLL cells at 10 uM after 48 hrs by Annexin/propidium iodide staining-based assay (reference value: 91%). It counts as functional.
The test system of data set [3] is NCI-H226. Briefly: Cytotoxicity against human NCI-H226 cells after 48 hrs by SRB assay. Format: functional. The following applies: NCI-H226, 48 h. The method, boiled down: (§1)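 GI50 from the NCI Developmental Therapeutics Program in vitro human tumor cell screen. Cell lines were maintained in RPMI 1640 with 5% fetal bovine serum and 2 mM L-glutamine. They were seeded at 5000–40 000 cells/well, depending on each line's doubling time, then exposed to drug for 48 h at 37 °C, 5% CO2.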
Background: In SRB staining, fixed cells bind dye roughly in proportion to their protein.

The test system of data set [4] is HCT-116. Briefly: Cytotoxicity against human HCT116 cells after 48 hrs by SRB assay. It counts as functional. The following applies: HCT-116, 48 h. The gist of the method:
(§2)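 GI50 was determined in the NCI Developmental Therapeutics Program in vitro 60-line cancer screen. Tumour lines were maintained in RPMI 1640 containing 5% FBS and 2 mM L-glutamine. Cells were inoculated at 5000–40 000 cells/well according to each line's doubling time before drug exposure.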

The subject of data set [5] is SF-295. Briefly: Cytotoxicity against human SF295 cells after 48 hrs by SRB assay. Format: functional. The following applies: SF-295, 48 h. The method, boiled down: as §1
For data set [6], the system named is SNB-75. Briefly: Cytotoxicity against human SNB75 cells after 48 hrs by SRB assay. Format: functional. The following applies: SNB-75, 48 h. The gist of the method:
(§3)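 GI50 from the NCI-60 DTP human tumour line screen. Lines grown in RPMI 1640 with 5% fetal bovine serum and 2 mM L-glutamine, plated at 5000–40 000 cells/well according to doubling time. Incubated 48 h at 37 °C, 5% CO2.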

For data set [7], the system named is MDA-MB-435. In words: Cytotoxicity against human MDA-MB-435 cells after 48 hrs by SRB assay. The following applies: MDA-MB-435, 48 h. It counts as functional. The gist of the method: as §1
For data set [8], the system named is SK-MEL-28. Briefly: Cytotoxicity against human SK-MEL-28 cells after 48 hrs by SRB assay. Format: functional. The following applies: SK-MEL-28, 48 h. The gist of the method: as §1
Data set [9] relates to SK-MEL-5. In words: Cytotoxicity against human SK-MEL-5 cells after 48 hrs by SRB assay. The following applies: SK-MEL-5, 48 h. Format: functional. The gist of the method: as §1
Data set [10] can be described thus: Cytotoxicity against human UACC62 cells after 48 hrs by SRB assay. It counts as functional. The following applies: UACC-62, 48 h. The gist of the method: as §3
Data set [11] relates to IGROV-1. Briefly: Cytotoxicity against human IGROV1 cells after 48 hrs by SRB assay. The following applies: IGROV-1, 48 h. It counts as functional. The gist of the method:
as §2

Data set [12] has as its system 786-0. In words: Cytotoxicity against human 786-0 cells after 48 hrs by SRB assay. It counts as functional. The following applies: 786-0, 48 h. The gist of the method:
as §2

Data set [13] has as its system CAKI-1. Briefly: Cytotoxicity against human Caki1 cells after 48 hrs by SRB assay. It counts as functional. The following applies: CAKI-1, 48 h. The method, boiled down: as §2
For data set [14], the system named is TK-10. In words: Cytotoxicity against human TK10 cells after 48 hrs by SRB assay. It counts as functional. The following applies: TK-10, 48 h. The method, boiled down:
as §3

For data set [15], the system named is MDA-MB-468. In words: Cytotoxicity against human MDA-MB-468 cells after 48 hrs by SRB assay. The following applies: MDA-MB-468, 48 h. Format: functional. The gist of the method:
as §1

Data set [16] has as its system CLL. In words: Induction of apoptosis in human CLL cells at 10 uM by Annexin/propidium iodide staining-based assay. The following applies: TDE = time-dependent effect. Format: functional, cell-based.
Data set [17] can be described thus: (§4) Induction of apoptosis in human CLL cells after 24 hrs by Annexin/propidium iodide staining-based assay. Format: functional, cell-based. The method, boiled down: (§5)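 Primary CLL lymphocytes, Ficoll-Hypaque isolated from patient peripheral blood. Held fresh in RPMI 1640 with 10% autologous plasma. Dose–response over 24 h (n = 3). Apoptosis by annexin V–FITC/PI double staining and flow cytometry; IC50 derived from the dose–response.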

In data set [18] the test system is CLL. The data set is described as §4. Format: functional, cell-based. The method, boiled down: as §5
A short description of data set [19]: Induction of apoptosis in human lymphocytes at 10 uM after 24 to 48 hrs by Annexin/propidium iodide staining-based assay. The following applies: lymphocyte. It counts as cell-based.
For data set [20], the system named is CLL. In words: Induction of apoptosis in human CLL cells at 10 uM after 24 hrs by DCDFA assay in presence of NAC. Format: functional, cell-based.
Data set [21] in a line: Drug level in phosphate buffer treated with 40 mM N,N-Bis(2-chloroethyl)-4-(4,4,5,5-tetramethyl-1,3,2-dioxaborolan-2-yl)aniline after 30 mins by 1H-NMR analysis in presence of H2O2. It counts as physicochemical. The following applies: 0.5 h. The gist of the method:
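1H NMR of the boronate mustard (40 mM) with H2O2 (60 mM), 30 min after H2O2 addition. Solvent was 400 mM phosphate buffer pH 8 (50 μL) in DMSO-d6 (450 μL). Read-out is conversion to the activated product.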

The nature of data set [22]: Induction of [32P]-labeled 49-mer oligonucleotide duplex DNA 12 interstrand cross-linking (unknown origin) at purine nucleotide site using compound radiolabeled at 5' of 12a in phosphate buffer at pH 7 at 90 degC after 30 mins by PAGE. The gist of the method: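 Cross-linked duplex, with strand 12a 32P-labelled at the 5′ end, heated at 90 °C either in phosphate buffer pH 7.0 or in 1.0 M piperidine. Cleavage sites were assigned by denaturing PAGE against G + A sequencing and Fe·EDTA markers.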

Data set [23] can be described thus: Induction of [32P]-labeled 49-mer oligonucleotide duplex DNA 12 interstrand cross-linking (unknown origin) at purine nucleotide site using compound radiolabeled at 3' of 12a in phosphate buffer at pH 7 at 90 degC after 30 mins by PAGE.
Data set [24] is described as follows: Induction of [32P]-labeled 49-mer oligonucleotide duplex DNA 12 interstrand cross-linking (unknown origin) at purine nucleotide site using compound radiolabeled at 5' of 12b at 90 deg C after 30 mins by PAGE in presence of piperidine.
Data set [25] has as its system SR. In words: Cytotoxicity against human SR cells after 48 hrs by SRB assay. It counts as functional. The gist of the method: as §3
Data set [26] is described as follows: Induction of [32P]-labeled 49-mer oligonucleotide duplex DNA 12' with GNC sequence in middle (unknown origin) interstrand cross-linking at 1 mM after 12 hrs by PAGE in presence of H2O2.
Data set [27] in a line: Induction of [32P]-labeled 49-mer oligonucleotide duplex DNA 12 with GNC sequence at terminus (unknown origin) interstrand cross-linking at 1 mM after 16 hrs by PAGE in presence of O2-.
Data set [28] in a line: Induction of [32P]-labeled 49-mer oligonucleotide duplex DNA 12 with GNC sequence at terminus (unknown origin) interstrand cross-linking at 1 mM after 16 hrs by PAGE in presence of TBHP.
Data set [29] is described as follows: Induction of [32P]-labeled 49-mer oligonucleotide duplex DNA 12 with GNC sequence at terminus (unknown origin) interstrand cross-linking at 1 mM after 16 hrs by PAGE in presence of OCL-.
Data set [30] can be described thus: 1-Octanol-PBS partition coefficient, log P of the compound. It counts as physicochemical.
Data set [31] is described as follows: Drug level in deuterated phosphate buffer treated with 40 mM N,N-Bis(2-chloroethyl)-4-(4,4,5,5-tetramethyl-1,3,2-dioxaborolan-2-yl)aniline after 24 hrs by 1H-NMR analysis. Format: physicochemical. The gist of the method:
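1H NMR of the boronate mustard (40 mM) held 24 h in deuterated potassium phosphate buffer (4.0 mM) with no H2O2. Solvent was 1.0 M deuterated potassium phosphate buffer/DMSO-d6/D2O = 2:450:48.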

As for `CC1(C)OB(c2ccc(N(CCCl)CCBr)cc2)OC1(C)C`, the Activity in [1] was 90%; in data set [2], 81%; in [16] it was “tde”; in data set [18] it was “Dose-dependent effect”; in data set [19] it was “Toxic”. Besides, the 50% growth inhibitory concentration (GI50) in data set [3] worked out at 11.9 µM; in data set [4], 13.9 µM; in data set [5], 2.64 µM; in [6], 10.7 µM; in data set [7], 16.5 µM; in [8], 20.6 µM. The GI50 in data set [9] was 13.7 µM; in data set [10], 9.38 µM; in data set [11], 19.1 µM; in data set [12] it was 8.95 µM; in data set [13], 3.52 µM; in [14] it was 22.6 µM. Moreover, the figures for the GI50 in [15] and in data set [25] were 1.49 µM and 0.66 µM, respectively. The compound further showed a pIC50 in data set [17] of 4.97. Besides, in [20], the result was inactive. The Drug metabolism entry in data set [21] is given as “metabolite_detected”. The outcome in data set [22], in [23] and in [24] was Active.
As for `CC1(C)OB(c2ccc(N(CCBr)CCBr)cc2)OC1(C)C`, the Activity in data set [26] came to 35%. For the same compound, the result in data set [22], in data set [23] and in [24] was Active.
Take `CC1(C)OB(c2ccc(N(CCBr)CCOS(C)(=O)=O)cc2)OC1(C)C`: the outcome in data set [22], in [23] and in data set [24] was Active.
For the compound `CC1(C)OB(c2ccc(N(CCCl)CCOS(C)(=O)=O)cc2)OC1(C)C`, the GI50 in [3] was 10.4 µM; in data set [4] it was 11.1 µM; in [5] it was 2.99 µM; in data set [6] it was 5.85 µM; in [7], 15.3 µM; in data set [8], 15.6 µM. The GI50 in data set [9] was 12.8 µM; in data set [10] it was 5.83 µM; in data set [11], 13.6 µM; in [12] it was 6.55 µM; in data set [13], 3.1 µM; in data set [14], 18 µM. The GI50 came out at 1.07 µM in data set [15] and 0.63 µM in [25]. The Activity in [27] was 5%; in [28], 1%; in data set [29] it was 0.9%. Besides, the outcome in data set [22], in data set [23] and in [24] was Active.
`CC1(C)OB(c2ccc(N(CCCl)CCCl)cc2)OC1(C)C`: the Activity was 93% in [1]; 83% in [2]; “tde” in data set [16]; “Dose-dependent effect” in data set [18]; “Toxic” in data set [19]; 27% in data set [26]. Moreover, the Activity turned out to be 5% in data set [27], 1% in data set [28] and 0.9% in [29]. Further, the GI50 in data set [3] amounted to 12.9 µM; in data set [4], 11.6 µM; in data set [5], 2.11 µM; in data set [6], 7.98 µM; in data set [7] it was 14.2 µM; in data set [8], 21 µM. The GI50 in [9] turned out to be 14.5 µM; in [10], 6.12 µM; in [11], 15.6 µM; in [12], 5.35 µM; in data set [13], 2.78 µM; in [14] it was 16.7 µM. Also, the GI50 worked out at 1.6 µM in [15] and 0.63 µM in data set [25]. For the same compound, the logP in data set [30] came out at 2.8. This compound showed a pIC50 in data set [17] of 5.03. In data set [31], the Drug metabolism result was “metabolite_detected”. Moreover, the outcome in [22], in data set [23] and in [24] was Active.
